From ChEMBL document CHEMBL3994612, “Novel 4-(4-substituted amidobenzyl)furan-2(5H)-one derivatives as topoisomerase I inhibitors” (Eur J Med Chem, 2017)
Active and inactive are the calls of the source. The rule behind the calls is not given here.

Tests used:
A549 = assay: Cytotoxicity against human A549 cells assessed as reduction in cell viability after 48 hrs by MTT assay; type: functional, cell-based; settings: A549, 48 h
In short: (§1)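 MCF-7, HeLa and A549 cells seeded at 3.5 × 10^3 per well in medium with 10% FBS and left overnight. Medium then replaced with fresh medium holding a range of compound concentrations for 48 h. MTT (5 mg/mL) added, 4 h at 37 °C. Formazan dissolved in DMSO, absorbance read at 570 nm. Triplicate wells per dose; IC50 derived.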

[1] = target: T1, DNA topoisomerase 1 (Homo sapiens) (UniProt P11387); assay: Inhibition of recombinant human topoisomerase-1 assessed as reduction in relaxation of supercoiled pBR322 DNA substrate at 100 uM after 30 mins by ethidium bromide staining based agarose gel electrophoresis relative to control
T1 sequence (whole entry): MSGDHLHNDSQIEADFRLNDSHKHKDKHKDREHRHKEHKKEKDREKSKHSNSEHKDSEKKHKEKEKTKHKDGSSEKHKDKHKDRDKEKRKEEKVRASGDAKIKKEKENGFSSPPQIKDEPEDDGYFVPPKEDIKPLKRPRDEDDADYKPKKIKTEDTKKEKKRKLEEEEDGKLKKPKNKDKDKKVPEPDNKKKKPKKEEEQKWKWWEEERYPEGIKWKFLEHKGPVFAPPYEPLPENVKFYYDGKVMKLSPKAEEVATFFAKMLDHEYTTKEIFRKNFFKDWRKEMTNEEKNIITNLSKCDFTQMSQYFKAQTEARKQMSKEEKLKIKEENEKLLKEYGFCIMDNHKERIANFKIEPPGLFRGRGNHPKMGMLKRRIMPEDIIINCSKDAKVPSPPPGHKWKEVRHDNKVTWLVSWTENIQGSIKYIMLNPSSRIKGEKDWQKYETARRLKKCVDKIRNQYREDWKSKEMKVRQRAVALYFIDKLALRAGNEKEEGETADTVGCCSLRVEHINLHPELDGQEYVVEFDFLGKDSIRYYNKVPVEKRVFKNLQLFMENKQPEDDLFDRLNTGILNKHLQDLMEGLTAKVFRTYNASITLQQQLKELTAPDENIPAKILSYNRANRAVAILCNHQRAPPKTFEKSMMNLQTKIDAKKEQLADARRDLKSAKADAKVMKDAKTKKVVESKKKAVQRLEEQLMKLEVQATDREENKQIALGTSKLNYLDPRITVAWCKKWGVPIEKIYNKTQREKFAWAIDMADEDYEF
In short: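 pBR322 DNA (0.1 µg) and recombinant human Topo I (0.2 units) incubated ± compound 30 min at 37 °C in supplier's Topo I buffer; compounds from DMSO stocks. Stopped with bromophenol blue/xylene cyanol/glycerol dye. Read-out: 1% agarose in 1× TAE, 100 V for 30 min, EB stain (0.5 µg/mL). Percent inhibition from gray-scale band analysis; camptothecin positive control.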

HeLa = assay: Cytotoxicity against human HeLa cells assessed as reduction in cell viability after 48 hrs by MTT assay; type: functional, cell-based; in short: as §1
MCF7 = assay: Cytotoxicity against human MCF7 cells assessed as reduction in cell viability after 48 hrs by MTT assay; type: functional, cell-based; settings: MCF7, 48 h; in short: as §1
[2] = target: T1, DNA topoisomerase 1 (Homo sapiens); assay: Inhibition of recombinant human topoisomerase-1 assessed as DNA insertion by measuring drug-DNA-enzyme ternary complex formation up to 100 uM using supercoiled pBR322 DNA substrate after 30 mins by ethidium bromide staining based agarose gel electrophoresis
In short: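 Supercoiled pBR322 DNA (0.1 µg) in Topo I buffer (50 mM Tris-HCl pH 7.5, 10 mM MgCl2, 50 mM KCl, 0.1 mM EDTA, 0.5 mM DTT, BSA) pre-incubated with compound 10 min at 25 °C. Excess Topo I (4 units) then added, 30 min at 37 °C. Read-out: 1% agarose/TAE electrophoresis, EB staining, UV imaging. Ethidium bromide positive control; camptothecin negative control.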

[3] = target: T1, DNA topoisomerase 1 (Homo sapiens); assay: Inhibition of recombinant human topoisomerase-1 assessed as interference in DNA binding to enzyme by measuring reduction in enzyme-DNA complex using supercoiled pBR322 DNA substrate preincubated for 20 mins followed by substrate addition measured after 3 mins by electrophoretic mobility shift assay
[4] = target: T1, DNA topoisomerase 1 (Homo sapiens); assay: Poison activity at recombinant human topoisomerase-1 assessed as stabilization of DNA-enzyme cleavage complex by measuring increase in linear DNA using supercoiled pBR322 DNA substrate after 30 mins by ethidium bromide staining based agarose gel electrophoresis
[5] = target: T1, DNA topoisomerase 1 (Homo sapiens); assay: Inhibition of recombinant human topoisomerase-1 assessed as DNA insertion by measuring drug-DNA-enzyme ternary complex formation up to 25 uM using supercoiled pBR322 DNA substrate after 30 mins by ethidium bromide staining based agarose gel electrophoresis
In short: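 Supercoiled pBR322 DNA (0.1 µg) preincubated with compound 10 min at 25 °C, then excess Topo I (4 units) added, 30 min at 37 °C in 20 µL Tris-HCl pH 7.5 buffer with MgCl2, KCl, EDTA, DTT, BSA. Run on 1% agarose in TAE 40 min, EB post-stained, UV-imaged. Unwinding read as supercoiled retained versus relaxed.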

`O=C(Cc1ccc(C(F)(F)F)cc1)Nc1ccc(CC2=CC(=O)OC2)cc1` was tested, and the IC50 (A549) was 45.8 µM, the inhibition [1] was 11% and the IC50 (HeLa) was 48.8 µM. The IC50 (MCF7) was 46.4 µM.
With `C=C1OC(=O)C=C1Cc1ccc(NC(=O)/C=C/c2cccc(F)c2)cc1` the inhibition [2] was “inactive”, the IC50 (A549) was 35.2 µM and the inhibition [1] was 34.5%. For the same compound, the IC50 (HeLa) was 30.2 µM and the IC50 (MCF7) was 39 µM.
`C=C1OC(=O)C=C1Cc1ccc(NC(=O)/C=C/c2ccc(F)cc2)cc1` was tested, and the inhibition [2] was “inactive”, the IC50 (A549) was 3.46 µM and the inhibition [3] was “Dose-dependent effect”. It also gave an inhibition [1] of 94%, an IC50 (HeLa) of 2.77 µM and an IC50 (MCF7) of 4.43 µM. For the same compound, the Activity [4] was “Dose-dependent effect”.
With `C=C1OC(=O)C=C1Cc1ccc(NC(=O)/C=C/c2ccccc2)cc1` the inhibition [2] was “inactive”, the IC50 (A549) was 14.8 µM and the inhibition [1] was 48.6%. For the same compound, the IC50 (HeLa) was 7.34 µM and the IC50 (MCF7) was 9.49 µM.
`C=C1OC(=O)C=C1Cc1ccc(NC(=O)Cc2ccccc2)cc1` was tested, and the inhibition [2] was “inactive”, the IC50 (A549) was 39 µM and the inhibition [1] was 28.5%. The IC50 (HeLa) was > 50 µM and the IC50 (MCF7) was > 50 µM.
With `C=C1OC(=O)C=C1Cc1ccc(NC(=O)Cc2ccccc2F)cc1` the inhibition [2] was “inactive”, the IC50 (A549) was 32 µM and the inhibition [1] was 32.8%. The IC50 (HeLa) was 40.5 µM and the IC50 (MCF7) was 48.3 µM.
In the case of `CC[C@@]1(O)C(=O)OCc2c1cc1n(c2=O)Cc2cc3ccccc3nc2-1` [CAMPTOTHECIN], the IC50 (A549) is reported as 0.24 µM, the IC50 (HeLa) is reported as 60 µM and the IC50 (MCF7) is reported as 71.3 µM.
With `C=C1OC(=O)C=C1Cc1ccc(NC(=O)/C=C/c2ccccc2F)cc1` the inhibition [2] was “inactive”, the IC50 (A549) was 7.41 µM and the inhibition [1] was 44.6%. It also gave an IC50 (HeLa) of 6.93 µM and an IC50 (MCF7) of 13.8 µM.
In the case of `C=C1OC(=O)C=C1Cc1ccc(NC(=O)c2ccccc2)cc1`, the inhibition [2] is reported as “inactive”, the IC50 (A549) is reported as 49.8 µM and the inhibition [1] is reported as 28.7%. For the same compound, the IC50 (HeLa) was 48.3 µM and the IC50 (MCF7) was > 50 µM.
With `C=C1OC(=O)C=C1Cc1ccc(NC(=O)Cc2cccc(C(F)(F)F)c2)cc1` the inhibition [2] was “inactive”, the IC50 (A549) was 6.69 µM and the inhibition [1] was 41.9%. The IC50 (HeLa) was 8.63 µM and the IC50 (MCF7) was 6.15 µM.
In the case of `O=C(Cc1cccc(C(F)(F)F)c1)Nc1ccc(CC2=CC(=O)OC2)cc1`, the IC50 (A549) is reported as > 50 µM, the inhibition [1] is reported as 12.3% and the IC50 (HeLa) is reported as 44 µM. For the same compound, the IC50 (MCF7) was 40.1 µM.
In the case of `C=C1OC(=O)C=C1Cc1ccc(NC(=O)Cc2ccc(Cl)cc2)cc1`, the inhibition [2] is reported as “inactive”, the IC50 (A549) is reported as 37.6 µM and the inhibition [1] is reported as 30.3%. It also gave an IC50 (HeLa) of 35.5 µM and an IC50 (MCF7) of 37.4 µM.
`C=C1OC(=O)C=C1Cc1ccc(NC(=O)Cc2ccccc2Cl)cc1` was tested, and the inhibition [2] was “inactive”, the IC50 (A549) was 48.8 µM and the inhibition [1] was 21.3%. It also gave an IC50 (HeLa) of 42.6 µM and an IC50 (MCF7) of 40.9 µM.
In the case of `O=C(/C=C/c1cccc(F)c1)Nc1ccc(CC2=CC(=O)OC2)cc1`, the IC50 (A549) is reported as > 50 µM, the inhibition [1] is reported as 13.1% and the IC50 (HeLa) is reported as 49 µM. For the same compound, the IC50 (MCF7) was 39 µM.
With `C=C1OC(=O)C=C1Cc1ccc(NC(=O)Cc2ccccc2C(F)(F)F)cc1` the inhibition [2] was “inactive”, the IC50 (A549) was 37.5 µM and the inhibition [1] was 32.3%. It also gave an IC50 (HeLa) of 37.5 µM and an IC50 (MCF7) of 48.7 µM.
In the case of `O=C(/C=C/c1ccccc1F)Nc1ccc(CC2=CC(=O)OC2)cc1`, the IC50 (A549) is reported as 40 µM, the inhibition [1] is reported as 11.7% and the IC50 (HeLa) is reported as 45.8 µM. For the same compound, the IC50 (MCF7) was > 50 µM.
With `O=C(Cc1ccccc1C(F)(F)F)Nc1ccc(CC2=CC(=O)OC2)cc1` the IC50 (A549) was 48.9 µM, the inhibition [1] was 20.3% and the IC50 (HeLa) was 44.6 µM. The IC50 (MCF7) was 43.8 µM.
For `C=C1OC(=O)C=C1Cc1ccc(NC(=O)Cc2cccc(Cl)c2)cc1`, the inhibition [2] was “inactive”, the IC50 (A549) was 41 µM and the inhibition [1] was 22.5%. It also gave an IC50 (HeLa) of 45.8 µM and an IC50 (MCF7) of 42.9 µM.
For `C=C1OC(=O)C=C1Cc1ccc(NC(=O)Cc2ccc(C(F)(F)F)cc2)cc1`, the inhibition [2] was “inactive”, the IC50 (A549) was 42.9 µM and the inhibition [1] was 34.9%. It also gave an IC50 (HeLa) of 39.7 µM and an IC50 (MCF7) of 39.8 µM.
`C=C1OC(=O)C=C1Cc1ccc(NC(=O)Cc2ccc(C)cc2)cc1` was tested, and the inhibition [2] was “inactive”, the IC50 (A549) was 7.79 µM and the inhibition [1] was 47.9%. It also gave an IC50 (HeLa) of 7.12 µM and an IC50 (MCF7) of 3.94 µM.
With `CC[n+]1c(-c2ccccc2)c2cc(N)ccc2c2ccc(N)cc21` the inhibition [5] was “Active”.
`C=C1OC(=O)C=C1Cc1ccc(NC(=O)Cc2ccc(F)cc2)cc1` was tested, and the inhibition [2] was “inactive”, the IC50 (A549) was 22.8 µM and the inhibition [1] was 43.3%. For the same compound, the IC50 (HeLa) was 16.2 µM and the IC50 (MCF7) was 16 µM.
In the case of `O=C(/C=C/c1ccc(F)cc1)Nc1ccc(CC2=CC(=O)OC2)cc1`, the IC50 (A549) is reported as 41.8 µM, the inhibition [1] is reported as 12.1% and the IC50 (HeLa) is reported as > 50 µM. The IC50 (MCF7) was 47.9 µM.
For `Cc1ccc(CC(=O)Nc2ccc(CC3=CC(=O)OC3)cc2)cc1`, the IC50 (A549) was 41.4 µM, the inhibition [1] was 19.4% and the IC50 (HeLa) was > 50 µM. For the same compound, the IC50 (MCF7) was 49.2 µM.
